This is an account of results in PMC4129520 (Neuron, 2014).

For experiment [1], the system named is γ-secretase. Description: GM1-bound Aβ in TBS-Tx extracts of 3 mo J20 tg mice after Compound E. The experiment is classed as in vivo, mouse. A digest of the protocol: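 3-month J20 transgenic mice were injected with test compound or vehicle, and brains were harvested 2.5 h or 5 h later. Brains were Dounce-homogenized in ice-cold TBS (20 mM Tris-HCl, 150 mM NaCl, pH 7.4) with protease inhibitors and spun 175,000 g for 30 min at 4 °C. The pellet was re-extracted the same way in TBS-1% Triton-X. Both extracts underwent R1282 IP, then WB: 3D6+6E10+266+2G3+21F12 for Aβ, CTβ for GM1. N=4 vehicle mice; mean ± SEM; 2-way ANOVA with Bonferroni post-test.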

For experiment [2], the system named is γ-secretase. As to conditions: ref Hong et al., 2011; cited from earlier work.

SMILES strings stand for the structures.

On to `C[C@H](NC(=O)Cc1cc(F)cc(F)c1)C(=O)N[C@H]1N=C(c2ccccc2)c2ccccc2N(C)C1=O` [Compound E], for which the “Levels of GM1-bound Aβ in TBS-Tx” value in the experiment on γ-secretase [1] (3 mo J20 tg mice, brains harvested 2.5 h or 5 h after injection, N=3 and 4 mice) is “decreased”. In the experiment with γ-secretase [1] (data not shown), the “Effect on total GM1 levels in the brain” value is on record as “no effect”. Further, the “t1/2 of decline in brain ISF Aβ” value with γ-secretase [2] is given as ~ 2 h.
